Source: PubChem BioAssay (several laboratories)
MT1-MMP act inh = blocks activation of human MT1-MMP. AID 651647. HT1080 RFP-PRO-GFP cells, GFP/RFP ratio fluorescence, overnight; percent of plate control window, DMSO zero. 360,000 compounds, 0.061% hits. P50281. GFP/RFP ratio change, % at 20 µM;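 active = GFP/RFP ratio change of at least 30% with cell ATP level not reduced by more than half and red fluorescence within 50% of control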
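Test system: HT1080 cells expressing an RFP-PRO-GFP fluorescent reporter construct / Compound dosing: single-point 20 µM compound, 1% DMSO / Schedule: cells overnight before dosing, compound overnight, 37 °C, 5% CO2 / Evaluation: GFP/RFP fluorescence ratio / Control set: DMSO and RFP-L50D-GFP cell wells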
Neddylation inh = blocks human cullin neddylation | TR-FRET cullin neddylation, biochemical | 360,000 compounds, 0.58% hits | calls only at 25 µM | P61081+Q13564 | AID 651699; in the data active = inhibition above about 36%
KLK7 zymogen act = activators of human kallikrein-7 zymogen. 370,000 compounds, 0.9% hits. purified proKLK7, EDANS-DABCYL substrate fluorescence; 100% is mature enzyme control, 0% vehicle. AID 652039. activation, % at 7 µM;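 active = activation above the mean of all tested compounds plus 3 SD, computed per campaign excluding outliers beyond control limits, cut at about 13% in these data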
Target sequence (P49862 whole entry, looked up): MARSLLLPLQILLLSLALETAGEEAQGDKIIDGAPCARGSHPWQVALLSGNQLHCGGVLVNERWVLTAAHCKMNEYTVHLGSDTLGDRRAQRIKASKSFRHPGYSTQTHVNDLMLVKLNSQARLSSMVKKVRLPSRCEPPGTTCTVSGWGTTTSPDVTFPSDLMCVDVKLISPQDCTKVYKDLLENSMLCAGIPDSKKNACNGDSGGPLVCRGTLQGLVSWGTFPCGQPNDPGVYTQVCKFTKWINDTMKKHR
Tn7 DDE FP = inhibitors of Tn7 peptide binding to human fibrin DD(E); 370,000 compounds, 0.13% hits; inhibition, % at 8.3 µM; FP displacement of FITC-Tn7 peptide from fibrin DD(E); 0% = median of compound wells per plate; P02675;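 active = inhibition above the mean of compounds falling within the control limits plus 3 SD of them, cut at about 14% in these data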;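 note: 0% = plate median of compound wells and 100% = 10 µM Aha-Tn7 peptide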
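Assay system: Human clot-derived fibrin DD(E) complex | Buffer or medium: Tris/NaCl/CaCl2 buffer, pH 7.8 | Repeats: One replicate per compound | Benchmarks: Aha-Tn7 high control | Measure: % inhibition scaled between sample-field median and high-control FP | Schedule: 10 min plus 3 h, room temperature | Signal: Fluorescence polarization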
SKN-1 block = C. elegans SKN-1 inhibition; C. elegans VP596 Pgst-4::GFP/RFP ratio, acrylamide-induced, 24 h; inhibition, % at 21.8 µM; 360,000 compounds, 0.49% hits; AID 624304;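 active = interference check ratio from 0.5 to 1.5 plus GFP to RFP signal ratio inhibition reaching or exceeding a fixed threshold, cut at about 30% in these data, passing the limit was not always enough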
Tn6 DDE FP = disrupts Tn6 cyclic peptide binding to fibrin D-Dimer-E complex; AID 720509; Fibrin DD(E) TRITC-Tn6 fluorescence polarization displacement; inhibition, % at 8.3 µM; P02675; 370,000 compounds, 0.21% hits;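 active = inhibition above a per-campaign cutoff: mean of compounds within control limits plus 3 SD, cut at about 15% in these data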;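 note: 0% = median of all compound wells on the plate and 100% = blocking peptide control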
The depositor's hits bear a star. Only some compounds are listed: those with a hit (about 2.2% of all), similar ones and a draw of the others.

For COc1ccc(C2C(C#N)=C(C)NC3=C2C(=O)CC(C)(C)C3)c(OC)c1 (stereo unspecified) the results were MT1-MMP act inh 16 and SKN-1 block -2.
c1ccc(-c2nc3cc4ccccc4cc3[nH]2)nc1 was read as MT1-MMP act inh 11, Neddylation inh active, KLK7 zymogen act -1, Tn7 DDE FP 1, SKN-1 block 42* and Tn6 DDE FP -16.
`N/C(=N\OC(=O)COc1ccc2ccccc2c1)c1ccncc1` gave MT1-MMP act inh 1, Neddylation inh inactive and SKN-1 block 39*.
`CCOC(=O)/C(O)=C(\C#N)c1nc2ccccc2[nH]1` gave MT1-MMP act inh -4, Neddylation inh active, KLK7 zymogen act -1, Tn7 DDE FP -1, SKN-1 block 5 and Tn6 DDE FP 2.
`O=C(Nc1ccc(-c2nc3ncccc3o2)cc1)c1ccc(Br)o1` gave MT1-MMP act inh -16, Neddylation inh inactive, KLK7 zymogen act -1, Tn7 DDE FP -1, SKN-1 block 38* and Tn6 DDE FP -3.
`Cc1ccccc1S(=O)(=O)N1CCN(C)CC1` gave MT1-MMP act inh -2, Neddylation inh inactive, KLK7 zymogen act 0, Tn7 DDE FP -2, SKN-1 block 0 and Tn6 DDE FP 1.
`C=CCN1C(=O)C(=O)N(Cc2nc3ccccc3s2)C1=O` gave MT1-MMP act inh 0, Neddylation inh inactive, KLK7 zymogen act 0, Tn7 DDE FP -9, SKN-1 block 48* and Tn6 DDE FP 7.
`O=S(=O)(c1ccccc1)c1cnc2ccccc2c1` gave MT1-MMP act inh 3, Neddylation inh inactive, KLK7 zymogen act -1, Tn7 DDE FP -4, SKN-1 block 3 and Tn6 DDE FP 0.
Screening CCn1c(=O)c2cc(C(=O)N3CCOCC3)sc2c2ccccc21 returned MT1-MMP act inh 1, Neddylation inh active, KLK7 zymogen act 4, Tn7 DDE FP 5, SKN-1 block 4 and Tn6 DDE FP 2.
Screening Cc1ccc(Nc2nc(-c3cccs3)cs2)nc1 returned MT1-MMP act inh -8, Neddylation inh inactive, KLK7 zymogen act 1, Tn7 DDE FP 1, SKN-1 block 46* and Tn6 DDE FP -12.
For Fc1ccc(-n2nnc(-c3cccnc3)n2)cc1 the results were MT1-MMP act inh -6, Neddylation inh inactive, KLK7 zymogen act 0, Tn7 DDE FP 0, SKN-1 block 56* and Tn6 DDE FP -2.
`CCOC(=O)c1c(-c2ccccc2)n(C)c2ccc(O)cc12` gave MT1-MMP act inh 1, Neddylation inh active, KLK7 zymogen act 0, Tn7 DDE FP -1, SKN-1 block 5 and Tn6 DDE FP -5.
N#Cc1ccc(NC(=O)Cn2cnc(S(=O)(=O)N3CCc4ccccc43)c2)cc1 was read as MT1-MMP act inh -2, Neddylation inh inactive, KLK7 zymogen act 0, Tn7 DDE FP -1, SKN-1 block 14 and Tn6 DDE FP 10.
Screening COc1ccc(-c2cc(=O)[nH][nH]2)cc1 returned MT1-MMP act inh 1, Neddylation inh inactive, KLK7 zymogen act 1, Tn7 DDE FP 4, SKN-1 block 22 and Tn6 DDE FP -6.
`CC(Oc1ccccc1)C(=O)Nc1ccc(S(=O)(=O)N2CCCC2)cc1` (stereo unspecified) gave MT1-MMP act inh 2, Neddylation inh inactive, KLK7 zymogen act 0, Tn7 DDE FP 1, SKN-1 block 17 and Tn6 DDE FP -8.
O=C(O)c1cc(-c2ccc(/C=C3\NC(=O)N(c4ccccc4)C3=O)o2)ccc1Cl was read as MT1-MMP act inh -2, Neddylation inh active, KLK7 zymogen act 1, Tn7 DDE FP 4, SKN-1 block 14 and Tn6 DDE FP -7.
`CC(C)c1cc(=O)oc2c3c4c(cc12)CCCN4CCC3` gave MT1-MMP act inh -48, KLK7 zymogen act -15, Tn7 DDE FP 3, SKN-1 block 11 and Tn6 DDE FP -1.
Cc1cccc(N/C=C/C(=O)c2cccs2)c1C was read as MT1-MMP act inh -4, Neddylation inh inactive, KLK7 zymogen act 0, Tn7 DDE FP 4, SKN-1 block 44* and Tn6 DDE FP -5.
Screening COc1ccc(CCNC(=O)C(=O)NCC2OCCN2S(=O)(=O)c2ccc(Br)cc2)cc1 (stereo unspecified) returned MT1-MMP act inh 4, Neddylation inh inactive, KLK7 zymogen act 0, Tn7 DDE FP 7, SKN-1 block -12 and Tn6 DDE FP 5.
CCN=c1scc(-c2ccc(F)cc2)n1/N=C/c1ccccn1 was read as MT1-MMP act inh 1, Neddylation inh inactive, KLK7 zymogen act 0, Tn7 DDE FP -11, SKN-1 block 45* and Tn6 DDE FP 5.
CCNS(=O)(=O)c1ccc2c(c1)n(C)c(=O)n2C was read as MT1-MMP act inh -1, Neddylation inh inactive, KLK7 zymogen act 0, Tn7 DDE FP -8, SKN-1 block -2 and Tn6 DDE FP -5.
Screening Cc1ccc(Cn2c(=N)c(C(=O)NC3CCCC3)cc3c(=O)n4ccccc4nc32)cc1 returned MT1-MMP act inh -11 and SKN-1 block 3.
`CC1(C)Cc2c(cnn2-c2ccccc2)C(NC(=O)CCN2CCCC2=O)C1` (stereo unspecified) gave MT1-MMP act inh 2, Neddylation inh inactive, KLK7 zymogen act 0, Tn7 DDE FP -6, SKN-1 block 19 and Tn6 DDE FP 6.
For c1ccc(-c2nc3ccccn3c2-c2ccccc2)cc1 the results were MT1-MMP act inh -2, Neddylation inh active, KLK7 zymogen act -2, Tn7 DDE FP -5, SKN-1 block 11 and Tn6 DDE FP 0.
Screening CCOc1ccc(OCC(=O)N(C)c2c(N)n(Cc3ccccc3)c(=O)[nH]c2=O)cc1 returned MT1-MMP act inh -2, Neddylation inh inactive, KLK7 zymogen act 0, Tn7 DDE FP -4, SKN-1 block -1 and Tn6 DDE FP -9.
`COc1ccc(S(=O)(=O)Nc2cc(OC)c(NC(=O)c3ccco3)cc2OC)cc1` gave MT1-MMP act inh 1, Neddylation inh inactive, KLK7 zymogen act 0, Tn7 DDE FP 5, SKN-1 block 16 and Tn6 DDE FP -1.
For C=CCNc1ccc2c(c1)OC[C@H](CC(C)C)NS2(=O)=O the results were KLK7 zymogen act 0, Tn7 DDE FP 1 and Tn6 DDE FP -1.
Screening COCCOC(=O)C1=C(C)NC(C)=C(C(=O)OCCOC)C1/C=C/c1ccccc1OC returned MT1-MMP act inh -1, Neddylation inh active, KLK7 zymogen act -3, Tn7 DDE FP 1, SKN-1 block -12 and Tn6 DDE FP -9.
COc1ccc(N2CCN(C(=O)c3ccc4c(=O)n(Cc5ccc6c(c5)OCO6)c(=O)[nH]c4c3)CC2)cc1 was read as MT1-MMP act inh 4, Neddylation inh inactive, KLK7 zymogen act -1, Tn7 DDE FP 4, SKN-1 block 17 and Tn6 DDE FP 4.
